One block for each compound: values may come before it. Activity calls are given as the source filed them. No cut-off for these calls is given here.
Columns and labels:
[1] = molecular target: Mitogen-activated protein kinase 9 (Homo sapiens) (UniProt P45984); experiment: Inhibition of JNK2 at 10 uM by Cherenkov counting in presence of 20 uM ATP
[2] = molecular target: T1, Casein kinase I isoform delta (Homo sapiens, UniProt P48730); experiment: Inhibition of CK1delta by Cherenkov counting in presence of 20 uM ATP
Target sequence in this assay (P48730 whole entry, canonical isoform): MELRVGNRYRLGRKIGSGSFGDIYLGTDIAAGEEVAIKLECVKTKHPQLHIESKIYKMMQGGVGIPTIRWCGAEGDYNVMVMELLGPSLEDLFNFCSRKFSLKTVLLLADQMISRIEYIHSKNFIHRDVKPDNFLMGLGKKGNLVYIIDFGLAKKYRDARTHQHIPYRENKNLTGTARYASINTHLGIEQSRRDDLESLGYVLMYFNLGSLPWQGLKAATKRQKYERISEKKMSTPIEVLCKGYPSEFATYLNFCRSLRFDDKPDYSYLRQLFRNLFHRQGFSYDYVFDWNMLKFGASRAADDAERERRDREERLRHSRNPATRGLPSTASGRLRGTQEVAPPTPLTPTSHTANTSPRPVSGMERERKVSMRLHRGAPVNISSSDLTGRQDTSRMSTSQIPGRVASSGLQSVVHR

[3] = molecular target: Mitogen-activated protein kinase 10 (Homo sapiens) (UniProt P53779); experiment: Inhibition of JNK3 at 10 uM by Cherenkov counting in presence of 20 uM ATP
Sequence of Mitogen-activated protein kinase 10 (Homo sapiens) (P53779 whole entry): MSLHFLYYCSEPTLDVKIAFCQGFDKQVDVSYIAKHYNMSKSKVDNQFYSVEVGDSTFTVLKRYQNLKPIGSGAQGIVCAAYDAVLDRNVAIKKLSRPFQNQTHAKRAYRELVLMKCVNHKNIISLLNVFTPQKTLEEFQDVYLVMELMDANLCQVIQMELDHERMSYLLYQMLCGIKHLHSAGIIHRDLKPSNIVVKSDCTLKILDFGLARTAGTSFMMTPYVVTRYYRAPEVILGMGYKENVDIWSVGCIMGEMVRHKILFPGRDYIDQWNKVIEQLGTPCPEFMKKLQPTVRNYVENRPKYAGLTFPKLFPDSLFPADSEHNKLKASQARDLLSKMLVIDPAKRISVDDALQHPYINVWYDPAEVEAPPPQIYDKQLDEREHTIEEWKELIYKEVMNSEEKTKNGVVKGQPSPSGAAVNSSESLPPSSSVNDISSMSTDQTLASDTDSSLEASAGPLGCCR

[4] = Cell cycle arrest in human AC1-M88 cells assessed as accumulation at G1 phase at 0.38 uM after 48 hrs by propidium iodide staining-based FACS analysis; format: functional
[5] = molecular target: Casein kinase I isoform delta (Rattus norvegicus) (UniProt Q06486); details: 5 nM
Sequence of Casein kinase I isoform delta (Rattus norvegicus) (Q06486 whole entry, looked up, the tested form may be a part, canonical isoform): as the sequence (P48730 whole entry, canonical isoform) above, with I381V counted along it

[6] = test system: Casein kinase I isoform delta (Rattus norvegicus), Q06486 [M82F]; details: 5 nM
Sequence of Casein kinase I isoform delta (Rattus norvegicus), Q06486 [M82F] (Q06486 whole entry M82F, canonical isoform): as the sequence (P48730 whole entry, canonical isoform) above, with M82F, I381V counted along it

[7] = Cell cycle arrest in human AC1-M88 cells assessed as accumulation at subG1 phase at 0.38 uM after 48 hrs by propidium iodide staining-based FACS analysis; format: functional
[8] = molecular target: Casein kinase I isoform delta (Rattus norvegicus) (UniProt Q06486); experiment: Inhibition of GST-fused rat CK1delta at 10 nM by Cherenkov counting in presence of 20 uM ATP
[9] = molecular target: T1, Casein kinase I isoform delta; experiment: Inhibition of recombinant CK1delta kinase domain at 10 nM by ATP competitive binding assay
Target sequence in this assay (P48730 whole entry, looked up, canonical isoform): as the sequence (P48730 whole entry, canonical isoform) above

[10] = Cell cycle arrest in human AC1-M88 cells assessed as accumulation at subG1 phase at 0.26 uM after 48 hrs by propidium iodide staining-based FACS analysis; format: functional
[11] = Cell cycle arrest in human AC1-M88 cells assessed as accumulation at G1 phase at 0.26 uM after 48 hrs by propidium iodide staining-based FACS analysis; format: functional
In short: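 AC1-M88 cells (extravillous trophoblast fused with the Jeg-3 choriocarcinoma mutant AC1-1) were grown in DMEM/F-12 with 10% FCS at 37 °C in humidified 5% CO2. Cells were exposed to compound for 48 h alongside a DMSO control (0.004% final), then fixed and stained with propidium iodide. Cell cycle was read by flow cytometry with the Cycle Test Plus kit.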

[12] = Cell cycle arrest in human AC1-M88 cells assessed as accumulation at G2 phase at 0.26 uM after 48 hrs by propidium iodide staining-based FACS analysis; format: functional
[13] = molecular target: T1, Casein kinase I isoform delta; experiment: Inhibition of recombinant CK1delta kinase domain at 10 nM by ATP competitive binding assay
Target sequence in this assay (P48730 whole entry, looked up, canonical isoform): as the sequence (P48730 whole entry, canonical isoform) above

[14] = Cell cycle arrest in human AC1-M88 cells assessed as accumulation at S phase at 0.26 uM after 48 hrs by propidium iodide staining-based FACS analysis; format: functional

Sequence of Mitogen-activated protein kinase 9 (Homo sapiens) (P45984 whole entry, looked up, canonical isoform): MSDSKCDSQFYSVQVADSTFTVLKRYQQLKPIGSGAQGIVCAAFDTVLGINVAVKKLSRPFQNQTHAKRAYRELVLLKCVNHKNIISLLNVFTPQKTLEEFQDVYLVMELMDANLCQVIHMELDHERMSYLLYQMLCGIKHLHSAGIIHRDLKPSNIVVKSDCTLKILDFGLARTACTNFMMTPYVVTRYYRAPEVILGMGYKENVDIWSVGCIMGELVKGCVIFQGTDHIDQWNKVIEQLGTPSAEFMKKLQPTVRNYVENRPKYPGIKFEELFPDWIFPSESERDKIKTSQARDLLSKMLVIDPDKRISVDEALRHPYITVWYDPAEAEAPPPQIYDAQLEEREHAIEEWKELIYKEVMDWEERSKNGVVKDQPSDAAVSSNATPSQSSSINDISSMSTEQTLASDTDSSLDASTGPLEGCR

inhibition [1]: 87%
IC50 [2]: 230 nM
inhibition [3]: 72%
Compound: CC(C)c1onc(-c2ccc(F)cc2)c1-c1ccncc1

inhibition [5]: Active
inhibition [6]: inactive
Compound: COc1ccc(/C=C/C(=O)Nc2cc(-c3[nH]c(SC)nc3-c3ccc(F)cc3)ccn2)c(OC)c1
Activity [4]: 6.3%
Activity [7]: 87.1%

inhibition [8]: Active
inhibition [9]: 10%
inhibition [13]: 10%
Compound: COc1ccc(/C=C/C(=O)Nc2cc(-c3[nH]c([S+](C)[O-])nc3-c3ccc(F)cc3)ccn2)c(OC)c1 (centres undefined)
Activity [10]: 77.1%
Activity [11]: 12%
Activity [12]: 5.32%
Activity [14]: 3.95%

— ChEMBL document CHEMBL1155278, “3,4-Diaryl-isoxazoles and -imidazoles as potent dual inhibitors of p38alpha mitogen activated protein kinase and casein kinase 1delta” (J Med Chem, 2009)
